Test results reported in ChEMBL document CHEMBL1130789, “Peptidyl human heart chymase inhibitors. 1. Synthesis and inhibitory activity of difluoromethylene ketone derivatives bearing P' binding subsites” (Bioorg Med Chem Lett, 1998).
Non-standard residues stand in square brackets, D forms with d. Residues, ends and D or L forms follow the SMILES beside them. ξ: configuration not given here. *: point of attachment. ξF = NC(Cc1ccccc1)C(=O)O; Boc = CC(C)(C)OC(=O)*; CF3 = FC(F)(F)*

How the values were obtained:
Bos taurus = organism: Bos taurus; test: Selectivity ratio of Bovine chymotrypsin (BCT - Ki) to human heart chymase (HHC - Ki)
Chymase = target: T1, Chymase (Homo sapiens, UniProt P23946); test: Compound was evaluated for inhibitory activity against human heart chymase (HHC)
T1 sequence (P23946 whole entry): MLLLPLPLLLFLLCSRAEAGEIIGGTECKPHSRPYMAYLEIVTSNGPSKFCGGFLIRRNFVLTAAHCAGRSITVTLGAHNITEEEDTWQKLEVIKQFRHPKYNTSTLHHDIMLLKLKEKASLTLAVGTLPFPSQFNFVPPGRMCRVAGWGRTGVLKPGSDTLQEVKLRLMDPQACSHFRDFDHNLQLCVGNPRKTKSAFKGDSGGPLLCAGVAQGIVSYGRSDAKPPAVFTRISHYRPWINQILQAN
In short: (§1)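 Synthetic chromogenic substrate at 2.5 mM final in 20 mM Tris-HCl pH 7.5 with 2 M KCl. Five inhibitor concentrations were tested, with 10% DMSO in water as the control. The enzyme was added last. A405 minus A650 was read after 2 h at 37 °C. Residual activity was fitted by Easson–Stedman, and Ki = Ki'×Km/(Km+[S]). Mean ± SEM, n = 3 (some n = 2).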

Chymotrypsinogen A = Chymotrypsinogen A (Bos taurus, UniProt P00766); test: Compound was evaluated for inhibitory activity against Chymotrypsinogen; in short: as §1

SMILES	Ratio (Bos taurus)	Ki (Chymase) [µM]	Ki (Chymotrypsinogen A) [µM]
CC(C)[C@H](NC(=O)OC(C)(C)C)C(=O)N1CCC[C@H]1C(=O)NC(Cc1ccccc1)C(=O)C(F)(F)C(=O)NC(CC(=O)O)C(=O)O (stereo not given in full)	> 65	1.55	> 100
CC(C)[C@H](NC(=O)OC(C)(C)C)C(=O)N1CCC[C@H]1C(=O)NC(Cc1ccccc1)C(=O)C(F)(F)C(=O)NCCC(=O)O (stereo not given in full)	63	0.0364	2.3
CC(C)[C@H](NC(=O)CCc1ccccc1)C(=O)N1CCC[C@H]1C(=O)NC(Cc1ccccc1)C(=O)C(F)(F)C(=O)Nc1cccc(C(=O)O)c1 (stereo not given in full)	15	0.0013	0.019
CC(C)[C@H](NC(=O)OC(C)(C)C)C(=O)N1CCC[C@H]1C(=O)NC(Cc1ccccc1)C(=O)C(F)(F)C(=O)Nc1ccccc1C(=O)O (stereo not given in full)	> 28	3.62	> 100
CC(C)[C@H](NC(=O)OC(C)(C)C)C(=O)N1CCC[C@H]1C(=O)NC(Cc1ccccc1)C(=O)C(F)(F)C(=O)Nc1cccc(C(=O)O)c1 (stereo not given in full)		0.0056	0.364
CC(C)[C@H](NC(=O)OC(C)(C)C)C(=O)N1CCC[C@H]1C(=O)NC(Cc1ccccc1)C(=O)C(F)(F)C(=O)NCC(=O)O (stereo not given in full)	200	0.0131	2.62
CC(C)[C@H](NC(=O)OC(C)(C)C)C(=O)N1CCC[C@H]1C(=O)NC(Cc1ccccc1)C(=O)C(F)(F)C(=O)NCC(=O)OCc1ccccc1 (stereo not given in full)	25	0.0125	0.316
CC(C)[C@H](NS(C)(=O)=O)C(=O)N1CCC[C@H]1C(=O)NC(Cc1ccccc1)C(=O)C(F)(F)C(=O)Nc1cccc(C(=O)O)c1 (stereo not given in full)	13	0.0165	0.207
CC(C)[C@H](NC(=O)OC(C)(C)C)C(=O)N1CCC[C@H]1C(=O)NC(Cc1ccccc1)C(=O)C(F)(F)C(=O)NC(C(=O)O)c1ccccc1 (stereo not given in full)	> 96	1.04	> 100
CC(C)[C@H](NC(=O)OC(C)(C)C)C(=O)N1CCC[C@H]1C(=O)NC(Cc1ccccc1)C(=O)C(F)(F)C(=O)NCCCC(=O)O (stereo not given in full)	185	0.024	4.43
CC(C)[C@H](NC(=O)OC(C)(C)C)C(=O)N1CCC[C@H]1C(=O)NC(Cc1ccccc1)C(=O)C(F)(F)C(=O)N[C@@H](Cc1ccccc1)C(=O)O (stereo not given in full)	151	0.513	77.4
CC(C)[C@H](NS(=O)(=O)c1ccccc1)C(=O)N1CCC[C@H]1C(=O)NC(Cc1ccccc1)C(=O)C(F)(F)C(=O)Nc1cccc(C(=O)O)c1 (stereo not given in full)	88	0.0063	0.554
CC(C)[C@H](NC(=O)OC(C)(C)C)C(=O)N1CCC[C@H]1C(=O)NC(Cc1ccccc1)C(=O)C(F)(F)C(=O)NC(Cc1ccccc1)C(=O)O (stereo not given in full)	57	0.0301	1.7
CC(C)[C@H](NC(=O)OC(C)(C)C)C(=O)N1CCC[C@H]1C(=O)NC(Cc1ccccc1)C(=O)C(F)(F)C(=O)N(C)Cc1ccccc1 (stereo not given in full)	108	0.0701	7.55
CC(C)[C@H](NC(=O)OC(C)(C)C)C(=O)N1CCC[C@H]1C(=O)NC(Cc1ccccc1)C(=O)C(F)(F)C(=O)NCc1ccccc1 (mixture of isomers; form 2) [listing 1 of 2 here]	129		
CC(=O)N[C@H](C(=O)N1CCC[C@H]1C(=O)NC(Cc1ccccc1)C(=O)C(F)(F)C(=O)Nc1cccc(C(=O)O)c1)C(C)C (stereo not given in full)	2	0.0071	0.011
CNC(=O)C(F)(F)C(=O)C(Cc1ccccc1)NC(=O)[C@@H]1CCCN1C(=O)[C@@H](NC(=O)OC(C)(C)C)C(C)C (stereo not given in full)	37	0.0287	1.07
CC(C)[C@H](NC(=O)OC(C)(C)C)C(=O)N1CCC[C@H]1C(=O)NC(Cc1ccccc1)C(=O)C(F)(F)C(=O)N1CCCC1C(=O)O (stereo not given in full)	> 203	0.493	> 100
CC(C)[C@H](NC(=O)OC(C)(C)C)C(=O)N1CCC[C@H]1C(=O)NC(Cc1ccccc1)C(=O)C(F)(F)C(=O)NCc1ccccc1 (mixture of isomers; form 1) [listing 1 of 2 here]		0.0074	0.172
CC(C)[C@H](NC(=O)c1ccccc1)C(=O)N1CCC[C@H]1C(=O)NC(Cc1ccccc1)C(=O)C(F)(F)C(=O)Nc1cccc(C(=O)O)c1 (stereo not given in full)	88	0.0031	0.275
CC(C)[C@H](NC(=O)OC(C)(C)C)C(=O)N1CCC[C@H]1C(=O)NC(Cc1ccccc1)C(=O)C(F)(F)C(=O)Nc1ccc(C(=O)O)cc1 (stereo not given in full)	29	0.0068	0.2
CC(C)[C@H](NC(=O)OC(C)(C)C)C(=O)N1CCC[C@H]1C(=O)NC(Cc1ccccc1)C(=O)C(F)(F)C(=O)Nc1ccccc1 (stereo not given in full)	4	0.0163	0.07
CC(C)[C@H](NC(=O)OC(C)(C)C)C(=O)N1CCC[C@H]1C(=O)NC(Cc1ccccc1)C(=O)C(F)(F)C(=O)NCc1ccccc1 (mixture of isomers; form 1) [listing 2 of 2 here]	23		
CC(NC(=O)C(F)(F)C(=O)C(Cc1ccccc1)NC(=O)[C@@H]1CCCN1C(=O)[C@@H](NC(=O)OC(C)(C)C)C(C)C)C(=O)O (stereo not given in full)	837	0.0656	54.9
COC(=O)CNC(=O)C(F)(F)C(=O)C(Cc1ccccc1)NC(=O)[C@@H]1CCCN1C(=O)[C@@H](NC(=O)OC(C)(C)C)C(C)C (stereo not given in full)	387	0.0065	2.51
CC(C)[C@H](NC(=O)OC(C)(C)C)C(=O)N1CCC[C@H]1C(=O)NC(Cc1ccccc1)C(=O)C(F)(F)C(=O)NCCc1ccccc1 (stereo not given in full)	111	0.0183	2.04
CC(C)[C@H](NC(=O)OC(C)(C)C)C(=O)N1CCC[C@H]1C(=O)NC(Cc1ccccc1)C(=O)C(F)(F)C(=O)NC(CCC(=O)O)C(=O)O (stereo not given in full)	> 99	1.01	> 100
CC(C)[C@H](NC(=O)OC(C)(C)C)C(=O)N1CCC[C@H]1C(=O)NC(Cc1ccccc1)C(=O)C(F)(F)F (stereo partly drawn) (Boc-Val-Pro-[ξF]-CF3)	2	0.0558	0.113
CC(C)[C@H](NC(=O)OC(C)(C)C)C(=O)N1CCC[C@H]1C(=O)NC(Cc1ccccc1)C(=O)C(F)(F)C(=O)NCc1ccccc1 (mixture of isomers; form 2) [listing 2 of 2 here]		0.0924	11.9
